VLA-4 inh – inhibition in human VLA-4 binding assay, primary screen, VLA-4 allosteric modulator project, MLPCN library, flow cytometry, VLA-4 expressing cells. Integrin alpha-4 (Homo sapiens), P13612. ligand binding flow cytometry. inhibition, % (about 7 µM as worked out from the volumes in the protocol). 330,000 compounds, 0.2% hits. AID 2557, 2010; in the data active = inhibition above about 50%
Target sequence (P13612 whole entry, looked up): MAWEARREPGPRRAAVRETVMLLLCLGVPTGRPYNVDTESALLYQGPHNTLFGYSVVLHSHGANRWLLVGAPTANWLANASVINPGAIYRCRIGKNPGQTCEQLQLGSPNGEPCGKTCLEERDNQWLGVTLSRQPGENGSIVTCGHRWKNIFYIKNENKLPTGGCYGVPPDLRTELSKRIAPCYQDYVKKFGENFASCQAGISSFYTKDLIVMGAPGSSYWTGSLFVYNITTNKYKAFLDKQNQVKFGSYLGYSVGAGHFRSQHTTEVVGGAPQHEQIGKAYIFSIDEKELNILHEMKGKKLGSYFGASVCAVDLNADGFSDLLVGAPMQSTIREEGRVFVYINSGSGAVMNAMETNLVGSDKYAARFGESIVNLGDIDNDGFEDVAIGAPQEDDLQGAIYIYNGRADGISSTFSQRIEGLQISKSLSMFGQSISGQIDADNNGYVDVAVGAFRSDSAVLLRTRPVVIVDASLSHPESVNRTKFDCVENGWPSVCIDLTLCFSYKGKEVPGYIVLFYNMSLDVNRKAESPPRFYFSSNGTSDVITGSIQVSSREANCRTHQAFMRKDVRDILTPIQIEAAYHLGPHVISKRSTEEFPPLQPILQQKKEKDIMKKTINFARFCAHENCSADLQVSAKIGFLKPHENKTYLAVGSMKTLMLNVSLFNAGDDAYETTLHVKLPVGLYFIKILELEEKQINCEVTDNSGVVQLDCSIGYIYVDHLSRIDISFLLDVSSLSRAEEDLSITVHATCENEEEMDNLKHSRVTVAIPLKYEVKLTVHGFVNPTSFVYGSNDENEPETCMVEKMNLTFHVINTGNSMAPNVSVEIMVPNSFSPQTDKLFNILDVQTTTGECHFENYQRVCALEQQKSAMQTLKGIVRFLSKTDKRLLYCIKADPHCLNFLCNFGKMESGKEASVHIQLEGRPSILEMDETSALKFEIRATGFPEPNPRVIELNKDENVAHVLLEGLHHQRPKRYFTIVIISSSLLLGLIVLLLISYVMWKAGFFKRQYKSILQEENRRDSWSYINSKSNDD
CHOP UPR activ – activators of apoptotic CHOP UPR arm, primary screen, cell-based, CHO-CHOP luciferase reporter, luminescence, uHTS | UPR activation; percent of tunicamycin response over DMSO baseline | 330,000 compounds, 0.34% hits | activation, % at 10 µM;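 active = at 10 µM dose, activation of 40% or more, normalized to positive control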;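 also: 100% = tunicamycin at 10 µg/mL and 0% = DMSO alone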
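measured by = luciferase luminescence | assay system = CHO-CHOP cells, stable luciferase reporter of PERK-eIF2a-CHOP signalling | amount = 500 reporter cells seeded per well | timing = 6 h compound exposure at 37 °C after overnight seeding | controls = positive tunicamycin 10 µg/mL, negative DMSO alone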
Beta2AR agonist – beta2AR agonists driving receptor internalization, primary screen, cell-based, FAP fluorogen, flow cytometry. 340,000 compounds, 0.43% hits. AID 504454, 2011. response, % (test concentration not listed). Beta-2 adrenergic receptor (Homo sapiens), P07550. Am2.2-beta2AR cells;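 active = response above a set limit, near 3 SD of response in nonfluorescent compounds, cut at about 42% in these data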
CHOP inh – inhibitors of CHOP promoter induction, primary screen, cell-based, unfolded protein response, luciferase reporter; CHO-K1 CHOP-promoter luciferase, tunicamycin-induced, 15-18 h; inhibition, % at 10 µM; 220,000 compounds, 3.8% hits; AID 2732, 2010;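 active = compounds that reduced the stress-induced luciferase reporter signal by more than about 70% of percent inhibition, limit read from the data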;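 also: 0% = tunicamycin plus vehicle and 100% = wells without tunicamycin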
UPR XBP1 act – activators of adaptive XBP1 UPR arm, primary screen, cell-based, CHO-XBP1 luciferase reporter, luminescence, uHTS; IRE1-XBP1 UPR activation; percent of tunicamycin response, DMSO as zero; activation, % at 20 µM; 330,000 compounds, 0.33% hits;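 active = versus positive control, 20 µM dose yields 30% or more activation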;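 also: 100% = tunicamycin at 10 µg/mL and 0% = DMSO only wells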
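Material: IRE1-XBP1 luciferase reporter CHO line / Quantity: one thousand reporter cells per well / Buffer or medium: F12 with 10% serum / Compound: 20 µM single concentration, DMSO 1% / Times: 6 h treatment, 37 °C / Detection: Steady-Glo luciferase glow luminescence, 10 min after reagent addition / Benchmarks: tunicamycin high, DMSO low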
CHOP confirm – retest of CHOP induction inhibitors, confirmation, cell-based | 2,100 compounds, 45% hits | inhibition, % at 10 µM | shares compounds with CHOP inh | CHO-CHOP promoter luciferase reporter, tunicamycin-induced, luminescence | AID 504437, 2011;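 active = mean of three repeat readings of reporter signal inhibition above a set limit, cut at about 70% in these data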;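 also: 0% = tunicamycin plus vehicle and 100% = wells lacking tunicamycin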
* hit, by the source's call; i = inactive; . = no result shown. The entries come from a sample that favours hits as a whole.

SMILES | VLA-4 inh | CHOP UPR activ | Beta2AR agonist | CHOP inh | UPR XBP1 act | CHOP confirm
O=C(Nc1ccc(OC(F)F)c(Cl)c1)Nc1ccc2c(c1)OCO2 | 1 | 3 | 4 | 106* | 5 | 67
N#Cc1ccccc1OCC(=O)N1CCN(S(=O)(=O)c2ccc(Cl)cc2)CC1 | -11 | 2 | -10 | . | 0 | .
COC(=O)c1ccc(SCC(=O)NCc2ccccc2)c([N+](=O)[O-])c1 | 10 | 2 | 5 | . | -6 | .
Cc1ccc(C(=O)Oc2oc(-c3ccco3)nc2C=Nc2ccc(Cl)cc2)cc1 | 14 | 31 | 33 | 101* | 7 | 0
COc1ccc(-n2c(-c3cc(-c4ccccc4)sc3N)n[nH]c2=S)cc1 | 9 | 1 | 13 | 100* | 1 | 8
COC(=O)C1CCN(C(=O)c2oc3c(Cl)cc(C)cc3c2C)CC1 | 1 | 4 | 5 | . | 0 | .
CC(OC(=O)CCC(=O)c1ccc(F)cc1)C(=O)NC1CCCCC1C (stereo not drawn) | 7 | 1 | -2 | . | -3 | .
O=C(Nc1ccc2c(c1)CCC2)c1ncoc1-c1ccccc1F | . | 2 | -5 | . | 0 | .
Oc1cccc(C2c3[nH]c4ccccc4c3CCN2Cc2ccc3c(c2)CCO3)c1 (stereo not drawn) | 12 | 0 | 9 | 106* | 7 | 10
CCCCCCSc1nsc(NC(=O)CCC)n1 | 3 | 4 | 4 | 106* | 2 | 103*
CSc1ccc(/C=N/n2c(Cc3ccc(Br)cc3)n[nH]c2=S)cc1 | 35 | 2 | 2 | 101* | -3 | 30
CN(C)c1ccc(C(CNS(=O)(=O)c2ccc(F)c(F)c2)c2c[nH]c3ccccc23)cc1 (stereo not drawn) | -4 | 2 | 0 | 110* | -2 | 116*
COc1cc2c(cc1OC)C(COc1ccc(C(C)C)cc1)NCC2 (stereo not drawn) | 8 | 1 | -1 | . | 0 | .
O=C1c2cccc3c([N+](=O)[O-])ccc(c23)C(=O)N1c1nccs1 | -75 | -9 | 3 | 110* | -6 | 38
Cc1cc(F)ccc1NC(=O)C1CSC2(C)CCC(=O)N12 (stereo not drawn) | -3 | 1 | -9 | . | 0 | .
Cc1cccc(NC(=O)N2CCC(NC(=O)C3CCCCC3)CC2)c1 | 11 | 1 | 6 | . | -5 | .
C/C(=N\N=C(/N)SC1CC(=O)N(c2ccccc2)C1=O)c1cccs1 (stereo not drawn) | 30 | 0 | 0 | 45 | -2 | .
Nc1ccc(-c2nc3ncccc3o2)cc1 | 7 | 1 | -1 | . | 1 | .
Cc1ccc(-n2c(Cl)c(Cl)nc(Cl)c2=O)cc1 | -87 | . | 50* | 110* | . | 114*
C#CCOCCOCCOCCNc1nc(N2CCN(C(=O)[C@H](CC(N)=O)n3cc([C@@H](N)C(C)C)nn3)CC2)nc(N2CCN(C(=O)[C@H](CC(N)=O)n3cc([C@@H](N)C(C)C)nn3)CC2)n1 | 11 | 1 | -2 | . | -1 | .
Cc1ccccc1N(C(=O)CCC(=O)Nc1ccccn1)C(C(=O)NC(C)C)c1ccc(F)cc1 (stereo not drawn) | 4 | 3 | 3 | . | -5 | .
COc1ccccc1NCC(O)COc1ccc(C(C)(C)C)cc1 (stereo not drawn) | 0 | -1 | 2 | 105* | -1 | 120*
O=C(N/N=C/c1cccc(OC(=O)c2ccc3c(c2)OCO3)c1)c1cncc(Br)c1 | -3 | 4 | 0 | 8 | 0 | .
Cc1ccc(Sc2ccc(/C=N/O)cc2[N+](=O)[O-])cc1 | 2 | -2 | 58* | 101* | -1 | 20
O=C1c2cccc3cccc(c23)C(=O)N1c1nccs1 | -2 | 0 | 0 | 24 | 2 | .
SMILES | VLA-4 inh | CHOP UPR activ | Beta2AR agonist | CHOP inh | UPR XBP1 act | CHOP confirm
O=C(NNC(=O)c1ccccc1O)c1ccc(Cl)c(S(=O)(=O)N2CCCCC2)c1 | 7 | 2 | 1 | . | -4 | .
N#C/C(=C\c1ccc([N+](=O)[O-])o1)c1nc2ccccc2[nH]1 | i | -8 | . | 106* | -6 | 127*
Clc1ccc(-c2csc(N/N=C/c3cccnc3)n2)c(Cl)c1 | 6 | 0 | 40 | 98* | 2 | 87*
CSc1nc2c(cnn2-c2ccc(C)c(C)c2)c(=O)[nH]1 | 18 | 0 | 3 | 100* | 5 | 111*
O=[N+]([O-])c1nn(-c2ccc3c(c2)OCCO3)n(O)c1=NCc1ccccc1Cl | 3 | 3 | -10 | -13 | -4 | .
Nc1nc(-c2ccccc2)c(N=Nc2ccccc2Cl)s1 | 10 | -2 | 14 | 97* | 0 | 80*
Cc1ccc(-c2nnc(SCC(=O)Nc3ccc(S(=O)(=O)N4CCCCCC4)cc3)o2)cc1 | -3 | 0 | -6 | 101* | 0 | 36
COc1ccc(CNC(=O)Cn2nc(C(F)(F)F)c(Br)c2C)cc1 | 25 | 1 | -6 | . | -4 | .
O=C(Cc1ccsc1)NCC(=O)Nc1ccccc1Br | 5 | 4 | 3 | . | 0 | .
CC(=O)N1N=C(c2cccs2)CC1c1cc2cc(C)ccc2nc1Cl (stereo not drawn) | 0 | -2 | -6 | 106* | 12 | -55
Cn1cccc1/C=C1\SC(=O)N(CC(=O)Nc2ccc(Cl)cc2)C1=O | 2 | 1 | -7 | 101* | -5 | 1
CC(C)C[C@H](NC(=O)c1[nH]cnc1C(=O)N[C@@H](C)C(=O)OC(C)(C)C)C(=O)OC(C)(C)C | -9 | 1 | -2 | 104* | -4 | 134*
Fc1c(F)c(C(F)(F)F)c(F)c(F)c1N/N=C\c1cccs1 | 7 | 12 | 1 | 101* | 4 | 89*
CC(C)c1ccc(NC(=O)CSc2nc(-c3ccccc3F)nc3nc[nH]c23)cc1 | -2 | 0 | 1 | 100* | 6 | 94*
COC(=O)c1cc2cc(NS(=O)(=O)c3ccc(C)cc3)ccc2s1 | -1 | -1 | 10 | 103* | 1 | 14
CSc1ccc(C(=O)C2CCCN(C(=O)c3ccc4c(c3)no[n+]4[O-])C2)cc1 (stereo not drawn) | -1 | 1 | 3 | 22 | -2 | .
COc1ccc(CCNC(=O)COC(=O)c2cc(S(=O)(=O)N3CCCC3)ccc2O)cc1 | 5 | -2 | 7 | . | -3 | .
Cc1cccc(NC(=S)NC(NC(=O)OCc2ccccc2)C(Cl)(Cl)Cl)c1 (stereo not drawn) | -8 | 2 | 5 | 106* | -4 | 103*
CCOc1ccccc1NC(=O)COC(=O)CSc1ccc(Cl)cc1 | 20 | 2 | 1 | 0 | -2 | .
Cc1nc2oc(C(=O)c3ccc(Br)cc3)c(N)c2c2c1COC(C)(C)C2 | 25 | 1 | -6 | 101* | 5 | -62
Cc1ccc(S(=O)(=O)N/N=C\c2cn(-c3ccccc3)nc2-c2ccccc2)cc1 | 26 | 4 | -8 | 97* | -3 | 5
CC(C)C(C(=O)NCC1CCCO1)N(Cc1ccccc1)C(=O)CNS(=O)(=O)c1ccccc1 (stereo not drawn) | 6 | -1 | 2 | . | 3 | .
